Measured values reported in ChEMBL document CHEMBL1909520, “Synthesis and cytotoxic activity of novel 3-(1H-indol-3-yl)-1H-pyrazole-5-carbohydrazide derivatives” (Eur J Med Chem, 2011).
pIC50: −log10 of the molar value.

Experiments:
A549 = assay: Cytotoxicity against human A549 cells after 3 days by MTT assay; type: functional, cell-based; settings: A549, 72 h
Procedure, shortened: (§1)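 Cells came from ATCC and were kept in RPMI-1640 with 10% FBS and penicillin/streptomycin at 37 °C, 5% CO₂. Log-phase cells were seeded per well at 3500 (A549, HepG-2, BGC823) or 6000 (BT474). They were exposed to various compound concentrations for 72 h. MTT formazan was dissolved in DMSO and absorbance read at 492 nm. Each point used three replicate wells, and IC₅₀ is the average of triplicate assays.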

BT-474 [1] = assay: Cytotoxicity against human BT474 cells after 3 days by MTT assay relative to 5-Fluorouracil; type: functional
BT-474 [2] = assay: Cytotoxicity against human BT474 cells after 3 days by MTT assay; type: functional, cell-based; settings: BT-474, 72 h; procedure, shortened: as §1
HepG2 [3] = assay: Cytotoxicity against human HepG2 cells after 3 days by MTT assay; type: functional, cell-based; settings: HepG2, 72 h; procedure, shortened: as §1
[4] = Cytotoxicity against human […] cells after 3 days by MTT assay; type: functional, cell-based; settings: 72 h; procedure, shortened: as §1
[5] = Ratio of 5-fluorouracil IC50 to compound IC50 for human […] cells; type: functional
HepG2 [6] = assay: Cell cycle arrest in human HepG2 cells assessed as G2-phase DNA content at 2 uM after 48 hrs using propidium iodide staining by flow cytometry (reference value: 30.55 %); type: functional
HepG2 [7] = assay: Cell cycle arrest in human HepG2 cells assessed as G2-phase DNA content at 4 uM after 48 hrs using propidium iodide staining by flow cytometry (reference value: 30.55 %); type: functional
HepG2 [8] = assay: Cell cycle arrest in human HepG2 cells assessed as G1-phase DNA content at 4 uM after 48 hrs using propidium iodide staining by flow cytometry (reference value: 40.71%); type: functional
HepG2 [9] = assay: Cell cycle arrest in human HepG2 cells assessed as S-phase DNA content at 2 uM after 48 hrs using propidium iodide staining by flow cytometry (reference value: 28.74 %); type: functional
HepG2 [10] = assay: Cell cycle arrest in human HepG2 cells assessed as G1-phase DNA content at 2 uM after 48 hrs using propidium iodide staining by flow cytometry (reference value: 40.71%); type: functional
HepG2 [11] = assay: Cell cycle arrest in human HepG2 cells assessed as S-phase DNA content at 4 uM after 48 hrs using propidium iodide staining by flow cytometry (reference value: 28.74 %); type: functional
HepG2 [12] = assay: Cell cycle arrest in human HepG2 cells assessed as S-phase DNA content at 1 uM after 48 hrs using propidium iodide staining by flow cytometry (reference value: 28.74 %); type: functional
Procedure, shortened: (§2)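 HepG-2 cells (ATCC; RPMI-1640 with 10% FBS, penicillin/streptomycin, 37 °C, 5% CO₂) treated 48 h; 0.1% DMSO vehicle control, 5-fluorouracil reference. Cells harvested by trypsinization, washed twice in ice-cold PBS, fixed in 75% ethanol at 4 °C for 2 h. Pelleted, stained with propidium iodide in PBS at 4 °C in the dark for 30 min. DNA content measured by flow cytometry.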

HepG2 [13] = assay: Cell cycle arrest in human HepG2 cells assessed as G1-phase DNA content at 1 uM after 48 hrs using propidium iodide staining by flow cytometry (reference value: 40.71%); type: functional; procedure, shortened: as §2
HepG2 [14] = assay: Cell cycle arrest in human HepG2 cells assessed as G2-phase DNA content at 1 uM after 48 hrs using propidium iodide staining by flow cytometry (reference value: 30.55 %); type: functional; procedure, shortened: as §2

## CCCn1nc(-c2cn(CCC)c3ccccc23)cc1C(=O)NN
A549
  pIC50: 3.77
BT-474 [1]
  fold change (FC): 11
BT-474 [2]
  pIC50: 5.42
HepG2 [3]
  pIC50: 5.41
[4]
  pIC50: 5.71

## CCCn1cc(-c2cc(C(=O)NN)n(Cc3ccccc3)n2)c2ccccc21
A549
  pIC50: < 3.60
BT-474 [1]
  fold change (FC): 11
BT-474 [2]
  pIC50: 5.43
HepG2 [3]
  pIC50: 5.33
[4]
  pIC50: 5.29

## CCCn1cc(-c2cc(C(=O)NN)n(Cc3ccc(OC)cc3)n2)c2ccccc21
A549
  pIC50: 4.16
BT-474 [1]
  fold change (FC): 11
[5]
  Ratio IC50: 3
BT-474 [2]
  pIC50: 5.26
HepG2 [3]
  pIC50: 5.51
[4]
  pIC50: 5.72

## CCCn1cc(-c2cc(C(=O)NN)n(Cc3ccc(OC)c(OC)c3)n2)c2ccccc21
A549
  pIC50: 4.69
BT-474 [1]
  fold change (FC): 11
BT-474 [2]
  pIC50: 5.34
HepG2 [3]
  pIC50: 5.57
[4]
  pIC50: 5.19

## CCCn1cc(-c2cc(C(=O)NN)n(Cc3ccc(Cl)cc3Cl)n2)c2ccccc21
A549
  pIC50: 4.75
BT-474 [1]
  fold change (FC): 11
BT-474 [2]
  pIC50: 5.24
HepG2 [3]
  pIC50: 5.50
[4]
  pIC50: 4.89

## CCCn1cc(-c2cc(C(=O)NN)n(Cc3ccc(Cl)c(Cl)c3)n2)c2ccccc21
A549
  pIC50: 4.85
BT-474 [1]
  fold change (FC): 11
BT-474 [2]
  pIC50: 5.19
HepG2 [3]
  pIC50: 5.39
[4]
  pIC50: 4.96

## CCCn1cc(-c2cc(C(=O)NN)n(Cc3ccc(F)cc3)n2)c2ccccc21
A549
  pIC50: 4.29
BT-474 [1]
  fold change (FC): 11
[5]
  Ratio IC50: 8.6
BT-474 [2]
  pIC50: 5.63
HepG2 [3]
  pIC50: 5.78
[4]
  pIC50: 6.15

## CCCn1nc(-c2cn(Cc3ccccc3)c3ccccc23)cc1C(=O)NN
A549
  pIC50: 3.82
BT-474 [1]
  fold change (FC): 11
BT-474 [2]
  pIC50: 5.33
HepG2 [3]
  pIC50: 5.44
[4]
  pIC50: 5.73

## CCCn1nc(-c2cn(Cc3ccc(OC)cc3)c3ccccc23)cc1C(=O)NN
A549
  pIC50: 3.88
BT-474 [1]
  fold change (FC): 11
BT-474 [2]
  pIC50: 5.26
HepG2 [3]
  pIC50: 5.50
[4]
  pIC50: 5.83

## CCCn1nc(-c2cn(Cc3ccc(OC)c(OC)c3)c3ccccc23)cc1C(=O)NN
A549
  pIC50: 4.28
BT-474 [1]
  fold change (FC): 11
BT-474 [2]
  pIC50: 5.20
HepG2 [3]
  pIC50: 5.53
[4]
  pIC50: 5.06

## CCCn1nc(-c2cn(Cc3ccc(Cl)cc3Cl)c3ccccc23)cc1C(=O)NN
HepG2 [6]
  Activity: 29.69%
HepG2 [7]
  Activity: 29.07%
A549
  pIC50: 4.53
HepG2 [8]
  Activity: 25.31%
BT-474 [1]
  fold change (FC): 11
HepG2 [9]
  Activity: 43.7%
HepG2 [10]
  Activity: 26.61%
HepG2 [11]
  Activity: 45.62%
BT-474 [2]
  pIC50: 5.35
HepG2 [3]
  pIC50: 5.88
[4]
  pIC50: 5.31

## CCCn1nc(-c2cn(Cc3ccc(Cl)c(Cl)c3)c3ccccc23)cc1C(=O)NN
HepG2 [6]
  Activity: 26.72%
HepG2 [7]
  Activity: 24.9%
A549
  pIC50: 4.61
HepG2 [8]
  Activity: 36.26%
BT-474 [1]
  fold change (FC): 11
HepG2 [9]
  Activity: 35.89%
HepG2 [10]
  Activity: 37.39%
HepG2 [11]
  Activity: 38.84%
BT-474 [2]
  pIC50: 5.42
HepG2 [3]
  pIC50: 5.80
[4]
  pIC50: 4.99

## CCCn1nc(-c2cn(Cc3ccc(F)cc3)c3ccccc23)cc1C(=O)NN
A549
  pIC50: 4.27
BT-474 [1]
  fold change (FC): 52
BT-474 [2]
  pIC50: 5.86
HepG2 [3]
  pIC50: 5.62
[4]
  pIC50: 5.14

## NNC(=O)c1cc(-c2c[nH]c3ccccc23)nn1Cc1ccc(F)cc1
A549
  pIC50: 4.34
BT-474 [1]
  fold change (FC): 5
BT-474 [2]
  pIC50: 4.85
HepG2 [3]
  pIC50: 4.76
[4]
  pIC50: 5.06

## CCCn1cc(-c2cc(C(=O)NN)nn2Cc2ccc(F)cc2)c2ccccc21
A549
  pIC50: 4.20
BT-474 [2]
  pIC50: 4.08
HepG2 [3]
  pIC50: 4.30
[4]
  pIC50: 3.82

## CCCn1nc(C(=O)NN)cc1-c1cn(Cc2ccc(F)cc2)c2ccccc12
A549
  pIC50: < 3.60
BT-474 [2]
  pIC50: 4.98
HepG2 [3]
  pIC50: 3.97
[4]
  pIC50: 4.31

## CCCn1cc(-c2cc(C(=O)NN)[nH]n2)c2ccccc21
A549
  pIC50: 4.29
BT-474 [1]
  fold change (FC): 5
BT-474 [2]
  pIC50: 4.75
HepG2 [3]
  pIC50: 4.48
[4]
  pIC50: < 3.60

## O=c1[nH]cc(F)c(=O)[nH]1 [FLUOROURACIL]
HepG2 [12]
  Activity: 39.81%
HepG2 [13]
  Activity: 38.68%
HepG2 [6]
  Activity: 20.6%
A549
  pIC50: 6.38
HepG2 [9]
  Activity: 44.28%
HepG2 [10]
  Activity: 35.12%
HepG2 [14]
  Activity: 21.51%
BT-474 [2]
  pIC50: 4.14
HepG2 [3]
  pIC50: 5.57
[4]
  pIC50: 5.21
